Experimental data as given in the M2OR odorant receptor database.
Residue numbers refer to the chain shown, from its start.

Assays:
Details in all cases: stereoisomer not certain
OR52I1 (Homo sapiens) = molecular target: T1, OR52I1 (Homo sapiens) (UniProt Q8NGK6)
T1 sequence (whole entry): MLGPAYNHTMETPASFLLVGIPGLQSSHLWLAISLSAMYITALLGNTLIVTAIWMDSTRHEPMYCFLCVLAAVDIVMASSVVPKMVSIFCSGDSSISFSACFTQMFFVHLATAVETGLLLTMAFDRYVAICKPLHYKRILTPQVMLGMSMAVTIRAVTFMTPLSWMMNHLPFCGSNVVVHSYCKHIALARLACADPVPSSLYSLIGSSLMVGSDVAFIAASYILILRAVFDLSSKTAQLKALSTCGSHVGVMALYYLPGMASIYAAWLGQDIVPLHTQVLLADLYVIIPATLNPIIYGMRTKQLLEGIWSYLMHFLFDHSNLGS
Method in brief: (§1)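 Assay methods differ from source to source, frequently being transient luciferase assays in mammalian cell lines. For each receptor–molecule pair, the label responsive (active) applies when the original authors judged the measured signal statistically different from baseline, and non-responsive (inactive) applies otherwise.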

OR52I2 (Homo sapiens) = molecular target: T2, OR52I2 (Homo sapiens) (UniProt Q8NH67)
T2 sequence (whole entry): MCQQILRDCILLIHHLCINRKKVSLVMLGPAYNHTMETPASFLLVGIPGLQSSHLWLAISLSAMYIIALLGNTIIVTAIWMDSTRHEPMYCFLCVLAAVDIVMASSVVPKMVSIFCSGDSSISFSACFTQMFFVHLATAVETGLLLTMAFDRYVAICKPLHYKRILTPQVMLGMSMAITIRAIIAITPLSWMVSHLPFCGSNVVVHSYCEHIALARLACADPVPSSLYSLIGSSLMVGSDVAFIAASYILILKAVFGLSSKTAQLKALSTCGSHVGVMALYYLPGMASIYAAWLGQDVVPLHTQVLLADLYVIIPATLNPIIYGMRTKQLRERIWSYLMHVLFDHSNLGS
Method in brief: as §1

OR52J3 (Homo sapiens) = OR52J3 (Homo sapiens) (UniProt Q8NH60)
Method in brief: as §1

OR52K1 (Homo sapiens) = molecular target: T3, OR52K1 (Homo sapiens) (UniProt Q8NGK4)
T3 sequence (whole entry): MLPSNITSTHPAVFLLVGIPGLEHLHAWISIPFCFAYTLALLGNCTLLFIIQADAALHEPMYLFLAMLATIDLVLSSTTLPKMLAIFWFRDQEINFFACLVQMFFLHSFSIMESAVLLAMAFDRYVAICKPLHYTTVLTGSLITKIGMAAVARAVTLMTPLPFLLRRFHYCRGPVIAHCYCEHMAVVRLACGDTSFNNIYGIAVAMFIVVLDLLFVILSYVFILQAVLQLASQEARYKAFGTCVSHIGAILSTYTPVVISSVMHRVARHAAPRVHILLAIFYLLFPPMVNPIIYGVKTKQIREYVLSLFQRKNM
Method in brief: as §1

OR52K2 (Homo sapiens) = molecular target: T4, OR52K2 (Homo sapiens) (UniProt Q8NGK3)
T4 sequence (whole entry): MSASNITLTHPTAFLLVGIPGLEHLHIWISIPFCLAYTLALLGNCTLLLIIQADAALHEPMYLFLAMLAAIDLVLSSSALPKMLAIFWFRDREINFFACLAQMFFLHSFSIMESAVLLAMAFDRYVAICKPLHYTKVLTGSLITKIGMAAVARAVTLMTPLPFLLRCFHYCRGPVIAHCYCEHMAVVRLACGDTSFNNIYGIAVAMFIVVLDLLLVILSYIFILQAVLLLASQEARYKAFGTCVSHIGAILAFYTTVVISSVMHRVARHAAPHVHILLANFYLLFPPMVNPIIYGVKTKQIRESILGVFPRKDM
Method in brief: as §1

OR52L1 (Homo sapiens) [1] = molecular target: T5, OR52L1 (Homo sapiens) (UniProt Q8NGH7)
T5 sequence (whole entry): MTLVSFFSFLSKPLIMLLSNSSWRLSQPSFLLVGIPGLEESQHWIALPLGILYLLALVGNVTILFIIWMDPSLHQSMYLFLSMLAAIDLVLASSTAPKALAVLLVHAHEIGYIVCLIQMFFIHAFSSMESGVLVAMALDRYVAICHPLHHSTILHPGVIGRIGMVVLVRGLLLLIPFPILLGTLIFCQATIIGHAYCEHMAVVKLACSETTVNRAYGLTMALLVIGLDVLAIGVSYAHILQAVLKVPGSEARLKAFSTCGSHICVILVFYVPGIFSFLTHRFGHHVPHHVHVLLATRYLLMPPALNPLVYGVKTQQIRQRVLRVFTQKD
Method in brief: as §1

OR52M1 (Homo sapiens) = molecular target: T6, OR52M1 (Homo sapiens) (UniProt Q8NGK5)
T6 sequence (whole entry): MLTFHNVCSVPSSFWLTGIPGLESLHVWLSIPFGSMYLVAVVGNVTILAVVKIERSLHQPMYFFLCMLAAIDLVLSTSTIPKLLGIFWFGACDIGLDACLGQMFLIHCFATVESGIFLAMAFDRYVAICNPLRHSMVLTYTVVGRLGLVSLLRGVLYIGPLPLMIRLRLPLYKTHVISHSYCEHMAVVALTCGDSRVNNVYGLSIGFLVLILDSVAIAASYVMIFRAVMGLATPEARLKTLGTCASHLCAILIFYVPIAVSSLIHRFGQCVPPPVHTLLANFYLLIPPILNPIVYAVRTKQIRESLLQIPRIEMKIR
Method in brief: as §1

OR52N1 (Homo sapiens) = molecular target: T7, OR52N1 (Homo sapiens) (UniProt Q8NH53)
T7 sequence (whole entry): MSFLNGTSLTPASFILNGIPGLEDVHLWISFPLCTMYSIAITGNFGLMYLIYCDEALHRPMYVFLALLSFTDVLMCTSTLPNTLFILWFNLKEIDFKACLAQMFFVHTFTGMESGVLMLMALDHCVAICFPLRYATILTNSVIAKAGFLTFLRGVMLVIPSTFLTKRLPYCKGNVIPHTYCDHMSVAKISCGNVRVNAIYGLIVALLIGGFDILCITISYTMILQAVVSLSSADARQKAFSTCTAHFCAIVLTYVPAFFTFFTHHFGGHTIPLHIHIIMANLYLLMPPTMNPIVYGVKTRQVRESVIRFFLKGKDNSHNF
Method in brief: as §1

OR52N2 (Homo sapiens) = molecular target: T8, OR52N2 (Homo sapiens) (UniProt Q8NGI0)
T8 sequence (whole entry): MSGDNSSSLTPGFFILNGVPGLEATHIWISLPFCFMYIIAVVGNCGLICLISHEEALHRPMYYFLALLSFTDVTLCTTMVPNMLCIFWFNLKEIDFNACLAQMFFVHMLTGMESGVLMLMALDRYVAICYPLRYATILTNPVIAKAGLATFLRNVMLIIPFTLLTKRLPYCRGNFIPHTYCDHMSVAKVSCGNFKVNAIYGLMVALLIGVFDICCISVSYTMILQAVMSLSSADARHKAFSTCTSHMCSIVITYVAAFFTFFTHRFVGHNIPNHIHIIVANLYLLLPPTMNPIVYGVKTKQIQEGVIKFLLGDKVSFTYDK
Method in brief: as §1

OR52N4 (Homo sapiens) = molecular target: T9, OR52N4 (Homo sapiens) (UniProt Q8NGI2)
T9 sequence (whole entry): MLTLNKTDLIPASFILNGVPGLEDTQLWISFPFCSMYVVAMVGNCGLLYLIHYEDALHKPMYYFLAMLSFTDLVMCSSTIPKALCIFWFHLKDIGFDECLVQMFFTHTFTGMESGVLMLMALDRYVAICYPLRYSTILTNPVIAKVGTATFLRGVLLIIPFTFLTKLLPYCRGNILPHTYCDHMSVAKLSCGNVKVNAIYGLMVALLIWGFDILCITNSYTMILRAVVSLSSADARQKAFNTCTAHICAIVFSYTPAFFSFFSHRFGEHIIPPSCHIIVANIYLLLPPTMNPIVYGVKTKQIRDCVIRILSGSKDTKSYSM
Method in brief: as §1

OR52N5 (Homo sapiens) = molecular target: T10, OR52N5 (Homo sapiens) (UniProt Q8NH56)
T10 sequence (whole entry): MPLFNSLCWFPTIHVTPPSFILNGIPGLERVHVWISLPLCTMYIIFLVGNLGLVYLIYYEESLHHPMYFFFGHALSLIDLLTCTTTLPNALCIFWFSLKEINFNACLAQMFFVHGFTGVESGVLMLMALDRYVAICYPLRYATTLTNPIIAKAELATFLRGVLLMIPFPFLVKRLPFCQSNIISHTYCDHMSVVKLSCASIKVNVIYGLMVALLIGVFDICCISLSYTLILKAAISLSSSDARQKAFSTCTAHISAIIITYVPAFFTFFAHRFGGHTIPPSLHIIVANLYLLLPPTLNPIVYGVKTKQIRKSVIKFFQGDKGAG
Method in brief: as §1

OR52R1 (Homo sapiens) = molecular target: T11, OR52R1 (Homo sapiens) (UniProt Q8NGF1)
T11 sequence (whole entry): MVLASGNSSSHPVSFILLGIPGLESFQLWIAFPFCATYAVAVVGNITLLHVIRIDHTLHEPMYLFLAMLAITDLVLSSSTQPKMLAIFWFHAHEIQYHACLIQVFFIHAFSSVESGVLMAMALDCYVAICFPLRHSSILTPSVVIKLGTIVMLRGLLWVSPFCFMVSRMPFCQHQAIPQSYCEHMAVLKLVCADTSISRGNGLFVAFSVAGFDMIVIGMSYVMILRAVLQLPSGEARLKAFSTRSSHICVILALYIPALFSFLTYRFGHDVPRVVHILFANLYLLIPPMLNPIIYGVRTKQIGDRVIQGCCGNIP
Method in brief: as §1

OR52W1 (Homo sapiens) = molecular target: T12, OR52W1 (Homo sapiens) (UniProt Q6IF63)
T12 sequence (whole entry): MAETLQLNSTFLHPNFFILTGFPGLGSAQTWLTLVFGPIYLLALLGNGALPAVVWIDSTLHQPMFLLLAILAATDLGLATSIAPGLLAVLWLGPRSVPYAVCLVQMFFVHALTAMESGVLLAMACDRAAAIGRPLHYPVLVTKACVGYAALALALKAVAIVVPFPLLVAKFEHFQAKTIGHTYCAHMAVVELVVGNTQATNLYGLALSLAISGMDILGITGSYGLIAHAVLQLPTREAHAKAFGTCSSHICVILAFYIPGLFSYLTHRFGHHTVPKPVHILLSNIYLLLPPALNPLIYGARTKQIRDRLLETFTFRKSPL
Method in brief: as §1

OR56A1 (Homo sapiens) = molecular target: T13, OR56A1 (Homo sapiens) (UniProt Q8NGH5)
T13 sequence (whole entry): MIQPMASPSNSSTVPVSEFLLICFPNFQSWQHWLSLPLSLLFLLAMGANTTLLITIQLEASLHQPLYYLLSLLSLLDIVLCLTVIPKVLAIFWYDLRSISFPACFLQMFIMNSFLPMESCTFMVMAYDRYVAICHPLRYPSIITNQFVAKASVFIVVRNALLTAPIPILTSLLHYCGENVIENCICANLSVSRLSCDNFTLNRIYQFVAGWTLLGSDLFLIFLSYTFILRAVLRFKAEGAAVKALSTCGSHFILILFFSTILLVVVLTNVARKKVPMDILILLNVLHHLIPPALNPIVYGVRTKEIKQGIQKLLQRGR
Method in brief: as §1

OR56A3 (Homo sapiens) = molecular target: T14, OR56A3 (Homo sapiens) (UniProt Q8NH54)
T14 sequence (whole entry): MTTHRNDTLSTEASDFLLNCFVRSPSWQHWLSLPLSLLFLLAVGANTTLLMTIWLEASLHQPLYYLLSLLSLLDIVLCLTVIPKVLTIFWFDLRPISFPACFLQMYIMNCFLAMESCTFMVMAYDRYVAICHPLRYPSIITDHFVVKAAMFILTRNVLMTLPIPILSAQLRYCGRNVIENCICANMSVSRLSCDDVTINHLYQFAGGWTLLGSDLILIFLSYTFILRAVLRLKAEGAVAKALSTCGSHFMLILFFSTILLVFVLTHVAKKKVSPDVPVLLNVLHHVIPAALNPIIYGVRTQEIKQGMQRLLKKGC
Method in brief: as §1

OR56A5 (Homo sapiens) = molecular target: T15, OR56A5 (Homo sapiens) (UniProt P0C7T3)
T15 sequence (whole entry): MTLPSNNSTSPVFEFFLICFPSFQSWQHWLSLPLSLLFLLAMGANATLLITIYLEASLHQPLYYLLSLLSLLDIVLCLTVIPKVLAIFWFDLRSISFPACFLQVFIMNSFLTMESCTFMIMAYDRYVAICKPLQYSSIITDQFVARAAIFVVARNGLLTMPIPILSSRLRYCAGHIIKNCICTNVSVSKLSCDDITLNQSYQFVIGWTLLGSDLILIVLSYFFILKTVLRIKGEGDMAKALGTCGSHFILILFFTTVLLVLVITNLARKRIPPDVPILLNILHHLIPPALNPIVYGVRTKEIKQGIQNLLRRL
Method in brief: as §1

OR56B1 (Homo sapiens) = molecular target: T16, OR56B1 (Homo sapiens) (UniProt Q8NGI3)
T16 sequence (whole entry): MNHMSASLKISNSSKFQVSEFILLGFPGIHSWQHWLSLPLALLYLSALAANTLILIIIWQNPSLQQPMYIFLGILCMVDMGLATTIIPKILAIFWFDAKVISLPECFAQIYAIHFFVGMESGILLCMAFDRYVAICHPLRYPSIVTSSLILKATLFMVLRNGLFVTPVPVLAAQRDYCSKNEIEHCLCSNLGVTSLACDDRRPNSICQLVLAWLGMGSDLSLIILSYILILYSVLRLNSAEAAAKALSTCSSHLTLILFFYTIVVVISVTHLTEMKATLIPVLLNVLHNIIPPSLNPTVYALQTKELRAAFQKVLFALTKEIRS
Method in brief: as §1

OR52L1 (Homo sapiens) [2] = molecular target: T17, OR52L1 (Homo sapiens) (UniProt Q8NGH7); remark: listed apart in the source
T17 sequence (whole entry): T5 sequence (whole entry) with R140C, R161C, T183K, R297W
Method in brief: as §1

OR56A4 (Homo sapiens) = molecular target: T18, OR56A4 (Homo sapiens) (UniProt Q8NGH8)
T18 sequence (whole entry): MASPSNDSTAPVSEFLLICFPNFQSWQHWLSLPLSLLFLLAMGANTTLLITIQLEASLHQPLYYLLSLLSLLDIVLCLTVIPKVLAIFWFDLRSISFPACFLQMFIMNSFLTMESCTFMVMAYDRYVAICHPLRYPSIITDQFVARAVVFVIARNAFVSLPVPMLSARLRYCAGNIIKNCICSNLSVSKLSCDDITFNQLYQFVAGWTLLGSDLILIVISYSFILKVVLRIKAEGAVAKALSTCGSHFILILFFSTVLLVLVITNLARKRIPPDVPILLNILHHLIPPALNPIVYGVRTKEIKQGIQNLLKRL
Method in brief: as §1

Measured: odorant receptor agonist call

Chain of OR52J3 (Homo sapiens) (Q8NH60 whole entry): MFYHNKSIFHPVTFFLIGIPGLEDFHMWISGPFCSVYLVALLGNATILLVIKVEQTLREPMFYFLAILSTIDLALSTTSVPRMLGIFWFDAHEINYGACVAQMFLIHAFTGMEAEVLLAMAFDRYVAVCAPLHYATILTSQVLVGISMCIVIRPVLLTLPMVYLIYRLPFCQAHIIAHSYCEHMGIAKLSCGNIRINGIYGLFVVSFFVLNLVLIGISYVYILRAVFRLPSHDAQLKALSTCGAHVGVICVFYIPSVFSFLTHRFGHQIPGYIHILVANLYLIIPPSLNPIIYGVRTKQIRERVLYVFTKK

Cc1cnc(C)c(C)n1
not listed: OR52L1 (Homo sapiens) [2] | OR56A4 (Homo sapiens)
inactive: all other assays above

CC(CO)CS (stereo not given)
not listed: OR52L1 (Homo sapiens) [1]
inactive: all other assays above
